Results from ChEMBL document CHEMBL1122702, “Radiohalogen-labeled imaging agents. 3. Compounds for measurement of brain blood flow by emission tomography” (J Med Chem, 1984).

Species on record: Rattus norvegicus
Assay: Ratio of distribution of the [131I]-labeled compound at 5 min in rat liver over uptake in blood
Assay type: ADME, organism-based
Settings: other tissue
Method in brief: (§1)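 Male Sprague-Dawley rats (200–300 g, fed ad libitum), ether-anesthetized, got a tail-vein bolus of 0.2 mL saline containing 10–20 μCi 131I compound and were decapitated at the stated time. Organs were weighed and gamma-counted against a serially diluted external standard. Organ/blood ratio was calculated from % dose per gram of organ. Animal numbers per time point were 1–4.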

SMILES	Ratio
CNC(C)Cc1cc(OC)c(I)cc1OC (stereo unspecified)	5.4
CCCCCCNC(C)Cc1cc(OC)c(I)cc1OC (stereo unspecified)	5.4
CCN(CC)C(C)Cc1cc(OC)c(I)cc1OC (stereo unspecified)	5.5

Species on record: Rattus norvegicus
Assay: The distribution of the 131 I-labeled compound at 5 min was evaluated in rat heart as Percent of injected dose per gram in the organ
Assay type: ADME, organism-based
Settings: in vivo
Method in brief: (§2)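 Male Sprague-Dawley rats (200–300 g, free access to food and water), lightly ether-anesthetized and restrained, received a 0.2 mL saline tail-vein bolus of 10–20 μCi 131I-labeled compound. They were decapitated at the stated time, and organs were excised, weighed and gamma-counted. Percent injected dose was determined against a calibrated external standard made by serial dilution of the injectate. n = 1–4 rats.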

SMILES	Dose [%]
CNC(C)Cc1cc(OC)c(I)cc1OC (stereo unspecified)	0.93
CCCCCCNC(C)Cc1cc(OC)c(I)cc1OC (stereo unspecified)	2.1
CCN(CC)C(C)Cc1cc(OC)c(I)cc1OC (stereo unspecified)	0.35

Species on record: Rattus norvegicus
Assay: The distribution of the 131 I-labeled compound at 30 min was evaluated in rat brain as Percent of injected dose in the total organ
Assay type: ADME, organism-based
Settings: in vivo, 0.5 h
Method in brief: as §2

SMILES	Dose [%]
CNC(C)Cc1cc(OC)c(I)cc1OC (stereo unspecified)	1
CCCCCCNC(C)Cc1cc(OC)c(I)cc1OC (stereo unspecified)	0.97
CCN(CC)C(C)Cc1cc(OC)c(I)cc1OC (stereo unspecified)	0.26

Species on record: Rattus norvegicus
Assay: The distribution of the 131 I-labeled compound at 5 min was evaluated in rat liver as Percent of injected dose per gram in the organ
Assay type: ADME, organism-based
Settings: in vivo
Method in brief: as §2

SMILES	Dose [%]
CNC(C)Cc1cc(OC)c(I)cc1OC (stereo unspecified)	0.76
CCCCCCNC(C)Cc1cc(OC)c(I)cc1OC (stereo unspecified)	0.58
CCN(CC)C(C)Cc1cc(OC)c(I)cc1OC (stereo unspecified)	0.46

Species on record: Rattus norvegicus
Assay: Ratio of distribution of the [131I]-labeled compound at 30 min in rat brain over uptake in blood
Assay type: ADME, organism-based
Settings: 0.5 h
Method in brief: as §1

SMILES	Ratio
CNC(C)Cc1cc(OC)c(I)cc1OC (stereo unspecified)	2.2
CCCCCCNC(C)Cc1cc(OC)c(I)cc1OC (stereo unspecified)	3.4
CCN(CC)C(C)Cc1cc(OC)c(I)cc1OC (stereo unspecified)	4.3

Species on record: Rattus norvegicus
Assay: The distribution of the 131 I-labeled compound at 5 min was evaluated in rat brain as Percent of injected dose in the total organ
Assay type: ADME, organism-based
Settings: in vivo
Method in brief: as §2

SMILES	Dose [%]
CNC(C)Cc1cc(OC)c(I)cc1OC (stereo unspecified)	0.97
CCCCCCNC(C)Cc1cc(OC)c(I)cc1OC (stereo unspecified)	0.63
CCN(CC)C(C)Cc1cc(OC)c(I)cc1OC (stereo unspecified)	0.78

Species on record: Rattus norvegicus
Assay: The distribution of the 131 I-labeled compound at 5 min was evaluated in rat heart as Percent of injected dose in the total organ
Assay type: ADME, organism-based
Settings: in vivo
Method in brief: as §2

SMILES	Dose [%]
CNC(C)Cc1cc(OC)c(I)cc1OC (stereo unspecified)	0.65
CCCCCCNC(C)Cc1cc(OC)c(I)cc1OC (stereo unspecified)	1.5
CCN(CC)C(C)Cc1cc(OC)c(I)cc1OC (stereo unspecified)	0.4

Species on record: Rattus norvegicus
Assay: Ratio of distribution of the [131I]-labeled compound at 30 min in rat lung over uptake in blood
Assay type: ADME, organism-based
Settings: other tissue, 0.5 h
Method in brief: as §1

SMILES	Ratio
CNC(C)Cc1cc(OC)c(I)cc1OC (stereo unspecified)	11.4
CCCCCCNC(C)Cc1cc(OC)c(I)cc1OC (stereo unspecified)	25
CCN(CC)C(C)Cc1cc(OC)c(I)cc1OC (stereo unspecified)	20

Species on record: Rattus norvegicus
Assay: Ratio of distribution of the [131I]-labeled compound at 5 min in rat brain over uptake in blood
Assay type: ADME, organism-based
Settings: not given
Method in brief: as §1

SMILES	Ratio
CNC(C)Cc1cc(OC)c(I)cc1OC (stereo unspecified)	4.1
CCCCCCNC(C)Cc1cc(OC)c(I)cc1OC (stereo unspecified)	2.3
CCN(CC)C(C)Cc1cc(OC)c(I)cc1OC (stereo unspecified)	5.6

Species on record: Rattus norvegicus
Assay: The distribution of the 131 I-labeled compound at 5 min was evaluated in rat liver as Percent of injected dose in the total organ
Assay type: ADME, organism-based
Settings: in vivo
Method in brief: as §2

SMILES	Dose [%]
CNC(C)Cc1cc(OC)c(I)cc1OC (stereo unspecified)	5.3
CCCCCCNC(C)Cc1cc(OC)c(I)cc1OC (stereo unspecified)	4.6
CCN(CC)C(C)Cc1cc(OC)c(I)cc1OC (stereo unspecified)	6

Species on record: Rattus norvegicus
Assay: The distribution of the 131 I-labeled compound at 30 min was evaluated in rat lung as Percent of injected dose per gram in the organ
Assay type: ADME, organism-based
Settings: in vivo, 0.5 h
Method in brief: as §2

SMILES	Dose [%]
CNC(C)Cc1cc(OC)c(I)cc1OC (stereo unspecified)	3.2
CCCCCCNC(C)Cc1cc(OC)c(I)cc1OC (stereo unspecified)	4.3
CCN(CC)C(C)Cc1cc(OC)c(I)cc1OC (stereo unspecified)	1.2

Species on record: Rattus norvegicus
Assay: The distribution of the 131 I-labeled compound at 30 min was evaluated in rat heart as Percent of injected dose per gram in the organ
Assay type: ADME, organism-based
Settings: in vivo, 0.5 h
Method in brief: as §2

SMILES	Dose [%]
CNC(C)Cc1cc(OC)c(I)cc1OC (stereo unspecified)	0.53
CCCCCCNC(C)Cc1cc(OC)c(I)cc1OC (stereo unspecified)	0.36
CCN(CC)C(C)Cc1cc(OC)c(I)cc1OC (stereo unspecified)	0.14

Species on record: Rattus norvegicus
Assay: The distribution of the 131 I-labeled compound at 5 min was evaluated in rat kidney as Percent of injected dose in the total organ
Assay type: ADME, organism-based
Settings: in vivo
Method in brief: as §2

SMILES	Dose [%]
CCN(CC)C(C)Cc1cc(OC)c(I)cc1OC (stereo unspecified)	1.8

Species on record: Rattus norvegicus
Assay: The distribution of the 131 I-labeled compound at 5 min was evaluated in rat brain as Percent of injected dose per gram in the organ
Assay type: ADME, organism-based
Settings: in vivo
Method in brief: as §2

SMILES	Dose [%]
CNC(C)Cc1cc(OC)c(I)cc1OC (stereo unspecified)	0.57
CCCCCCNC(C)Cc1cc(OC)c(I)cc1OC (stereo unspecified)	0.37
CCN(CC)C(C)Cc1cc(OC)c(I)cc1OC (stereo unspecified)	0.39

Species on record: Rattus norvegicus
Assay: The distribution of the 131 I-labeled compound at 5 min was evaluated in rat lung as Percent of injected dose per gram in the organ
Assay type: ADME, organism-based
Settings: in vivo
Method in brief: as §2

SMILES	Dose [%]
CNC(C)Cc1cc(OC)c(I)cc1OC (stereo unspecified)	5.9
CCCCCCNC(C)Cc1cc(OC)c(I)cc1OC (stereo unspecified)	7.5
CCN(CC)C(C)Cc1cc(OC)c(I)cc1OC (stereo unspecified)	2

Species on record: Rattus norvegicus
Assay: The distribution of the 131 I-labeled compound at 5 min was evaluated in rat blood as Percent of injected dose per gram in the organ
Assay type: ADME, organism-based
Settings: in vivo
Method in brief: as §2

SMILES	Dose [%]
CNC(C)Cc1cc(OC)c(I)cc1OC (stereo unspecified)	0.14
CCCCCCNC(C)Cc1cc(OC)c(I)cc1OC (stereo unspecified)	0.16
CCN(CC)C(C)Cc1cc(OC)c(I)cc1OC (stereo unspecified)	0.07

Species on record: Rattus norvegicus
Assay: The distribution of the 131 I-labeled compound at 30 min was evaluated in rat kidney as Percent of injected dose in the total organ
Assay type: ADME, organism-based
Settings: in vivo, 0.5 h
Method in brief: as §2

SMILES	Dose [%]
CCN(CC)C(C)Cc1cc(OC)c(I)cc1OC (stereo unspecified)	1.1

Species on record: Rattus norvegicus
Assay: The distribution of the 131 I-labeled compound at 30 min was evaluated in rat liver as Percent of injected dose per gram in the organ
Assay type: ADME, organism-based
Settings: in vivo, 0.5 h
Method in brief: as §2

SMILES	Dose [%]
CNC(C)Cc1cc(OC)c(I)cc1OC (stereo unspecified)	1.8
CCCCCCNC(C)Cc1cc(OC)c(I)cc1OC (stereo unspecified)	1.6
CCN(CC)C(C)Cc1cc(OC)c(I)cc1OC (stereo unspecified)	0.32

Species on record: Rattus norvegicus
Assay: The distribution of the 131 I-labeled compound at 30 min was evaluated in rat liver as Percent of injected dose in the total organ
Assay type: ADME, organism-based
Settings: in vivo, 0.5 h
Method in brief: as §2

SMILES	Dose [%]
CNC(C)Cc1cc(OC)c(I)cc1OC (stereo unspecified)	11
CCCCCCNC(C)Cc1cc(OC)c(I)cc1OC (stereo unspecified)	9.4
CCN(CC)C(C)Cc1cc(OC)c(I)cc1OC (stereo unspecified)	4.3

Species on record: Rattus norvegicus
Assay: The distribution of the 131 I-labeled compound at 5 min was evaluated in rat kidney as Percent of injected dose per gram in the organ
Assay type: ADME, organism-based
Settings: in vivo
Method in brief: as §2

SMILES	Dose [%]
CCN(CC)C(C)Cc1cc(OC)c(I)cc1OC (stereo unspecified)	0.69

Species on record: Rattus norvegicus
Assay: Ratio of distribution of the [131I]-labeled compound at 5 min in rat heart over uptake in blood
Assay type: ADME, organism-based
Settings: other tissue
Method in brief: as §1

SMILES	Ratio
CNC(C)Cc1cc(OC)c(I)cc1OC (stereo unspecified)	6.6
CCCCCCNC(C)Cc1cc(OC)c(I)cc1OC (stereo unspecified)	13
CCN(CC)C(C)Cc1cc(OC)c(I)cc1OC (stereo unspecified)	5

Species on record: Rattus norvegicus
Assay: Ratio of distribution of the [131I]-labeled compound at 30 min in rat liver over uptake in blood
Assay type: ADME, organism-based
Settings: other tissue, 0.5 h
Method in brief: as §1

SMILES	Ratio
CNC(C)Cc1cc(OC)c(I)cc1OC (stereo unspecified)	6.4
CCCCCCNC(C)Cc1cc(OC)c(I)cc1OC (stereo unspecified)	9.4
CCN(CC)C(C)Cc1cc(OC)c(I)cc1OC (stereo unspecified)	8.1

Species on record: Rattus norvegicus
Assay: Ratio of distribution of the [131I]-labeled compound at 30 min in rat heart over uptake in blood
Assay type: ADME, organism-based
Settings: other tissue, 0.5 h
Method in brief: as §1

SMILES	Ratio
CNC(C)Cc1cc(OC)c(I)cc1OC (stereo unspecified)	1.9
CCCCCCNC(C)Cc1cc(OC)c(I)cc1OC (stereo unspecified)	2.1
CCN(CC)C(C)Cc1cc(OC)c(I)cc1OC (stereo unspecified)	2.3

Species on record: Rattus norvegicus
Assay: Ratio of distribution of the [131I]-labeled compound at 5 min in rat lung over uptake in blood
Assay type: ADME, organism-based
Settings: other tissue
Method in brief: as §1

SMILES	Ratio
CNC(C)Cc1cc(OC)c(I)cc1OC (stereo unspecified)	42
CCCCCCNC(C)Cc1cc(OC)c(I)cc1OC (stereo unspecified)	47
CCN(CC)C(C)Cc1cc(OC)c(I)cc1OC (stereo unspecified)	29

Species on record: Rattus norvegicus
Assay: The distribution of the 131 I-labeled compound at 30 min was evaluated in rat blood as Percent of injected dose per gram in the organ
Assay type: ADME, organism-based
Settings: in vivo, 0.5 h
Method in brief: as §2

SMILES	Dose [%]
CNC(C)Cc1cc(OC)c(I)cc1OC (stereo unspecified)	0.28
CCCCCCNC(C)Cc1cc(OC)c(I)cc1OC (stereo unspecified)	0.17
CCN(CC)C(C)Cc1cc(OC)c(I)cc1OC (stereo unspecified)	0.06

Species on record: Rattus norvegicus
Assay: The distribution of the 131 I-labeled compound at 30 min was evaluated in rat brain as Percent of injected dose per gram in the organ
Assay type: ADME, organism-based
Settings: in vivo, 0.5 h
Method in brief: as §2

SMILES	Dose [%]
CNC(C)Cc1cc(OC)c(I)cc1OC (stereo unspecified)	0.62
CCCCCCNC(C)Cc1cc(OC)c(I)cc1OC (stereo unspecified)	0.57
CCN(CC)C(C)Cc1cc(OC)c(I)cc1OC (stereo unspecified)	0.13

Species on record: Rattus norvegicus
Assay: The distribution of the 131 I-labeled compound at 30 min was evaluated in rat kidney as Percent of injected dose per gram in the organ
Assay type: ADME, organism-based
Settings: in vivo, 0.5 h
Method in brief: as §2

SMILES	Dose [%]
CCN(CC)C(C)Cc1cc(OC)c(I)cc1OC (stereo unspecified)	0.39

Species on record: Rattus norvegicus
Assay: The distribution of the 131 I-labeled compound at 30 min was evaluated in rat heart as Percent of injected dose in the total organ
Assay type: ADME, organism-based
Settings: in vivo, 0.5 h
Method in brief: as §2

SMILES	Dose [%]
CNC(C)Cc1cc(OC)c(I)cc1OC (stereo unspecified)	0.32
CCCCCCNC(C)Cc1cc(OC)c(I)cc1OC (stereo unspecified)	0.25
CCN(CC)C(C)Cc1cc(OC)c(I)cc1OC (stereo unspecified)	0.2
